Source: ChEMBL document CHEMBL4049422, “Discovery of Novel Indazole Derivatives as Orally Available β3-Adrenergic Receptor Agonists Lacking Off-Target-Based Cardiovascular Side Effects” (J Med Chem, 2017)
In brackets after ≈: the same amount, converted by molar mass.

Experiments:
[1] = Solubility of the compound at pH 1.2 buffer solution after 18 hrs by HPLC analysis; type: physicochemical
CYP2C8 = target: T1, CYP2C8 (Homo sapiens, UniProt P10632); experiment: Inhibition of CYP2C8 (unknown origin) at 10 uM relative to control; type: ADME
T1 sequence (P10632 whole entry): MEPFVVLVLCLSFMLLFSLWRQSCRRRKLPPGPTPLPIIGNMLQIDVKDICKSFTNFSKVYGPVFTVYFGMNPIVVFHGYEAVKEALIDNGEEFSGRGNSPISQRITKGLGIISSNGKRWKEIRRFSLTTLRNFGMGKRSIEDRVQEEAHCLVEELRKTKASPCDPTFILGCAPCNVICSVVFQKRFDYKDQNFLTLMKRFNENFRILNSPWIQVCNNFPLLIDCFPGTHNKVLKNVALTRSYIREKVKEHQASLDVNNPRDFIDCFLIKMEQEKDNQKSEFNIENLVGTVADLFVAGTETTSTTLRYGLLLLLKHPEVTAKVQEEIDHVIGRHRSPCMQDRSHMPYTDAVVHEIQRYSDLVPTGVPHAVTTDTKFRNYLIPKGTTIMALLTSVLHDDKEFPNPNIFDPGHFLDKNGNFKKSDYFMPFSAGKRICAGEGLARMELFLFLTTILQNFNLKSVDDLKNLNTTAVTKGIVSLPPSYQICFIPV

[2] = target: Adrenoceptor beta 3 (Callithrix jacchus) (UniProt F6XZF4); experiment: Agonist activity at beta3 adrenergic receptor in marmoset urinary bladder smooth muscle strips assessed as induction of KCl-precontracted muscle relaxation treated every 20 mins
CYP2D6 = CYP2D6 (Homo sapiens, UniProt P10635); experiment: Inhibition of CYP2D6 (unknown origin) at 10 uM relative to control; type: ADME
Homo sapiens = organism: Homo sapiens; experiment: Selectivity ratio of EC50 for recombinant human alpha1A adrenergic receptor to EC50 for recombinant human beta3 adrenergic receptor
Rattus norvegicus [3] = experiment: Cardiotoxicity in Sprague-Dawley rat assessed as decrease in mean blood pressure at 3 mg/kg, iv after 30 mins (reference value: 5.4 +/- 1.9%); type: toxicity, organism-based; parameters: scale not given: the % may be the effect or the level left; settings: in vivo, 0.5 h
[4] = target: T2, Beta-3 adrenergic receptor (Homo sapiens, UniProt P13945); experiment: Agonist activity at recombinant human beta3 adrenergic receptor expressed in CHO cells assessed as accumulation of cyclic AMP after 30 mins; type: cell-based
Target sequence in this assay (P13945 whole entry): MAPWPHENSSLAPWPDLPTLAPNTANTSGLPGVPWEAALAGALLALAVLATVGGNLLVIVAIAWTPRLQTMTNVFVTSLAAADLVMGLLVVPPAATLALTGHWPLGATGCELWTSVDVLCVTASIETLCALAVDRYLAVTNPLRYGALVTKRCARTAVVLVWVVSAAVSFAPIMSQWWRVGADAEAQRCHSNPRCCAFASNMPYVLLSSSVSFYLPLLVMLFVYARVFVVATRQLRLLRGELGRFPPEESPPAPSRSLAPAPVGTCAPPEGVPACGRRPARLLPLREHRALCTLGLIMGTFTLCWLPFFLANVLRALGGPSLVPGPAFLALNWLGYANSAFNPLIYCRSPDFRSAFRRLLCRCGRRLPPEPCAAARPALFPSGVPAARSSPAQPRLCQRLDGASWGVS

[5] = target: Beta-2 adrenergic receptor (Homo sapiens, UniProt P07550); experiment: Intrinsic activity at recombinant human beta2 adrenergic receptor assessed as accumulation of cyclic AMP after 30 mins relative to isoproterenol
CYP2C9 = CYP2C9 (Homo sapiens, UniProt P11712); experiment: Inhibition of CYP2C9 (unknown origin) at 10 uM relative to control; type: ADME
CYP3A4 = CYP3A4 (Homo sapiens, UniProt P08684); experiment: Inhibition of CYP3A4 (unknown origin) at 10 uM relative to control; type: ADME
[6] = Cmax in Sprague-Dawley rat at 5 mg/kg, po by LC-MS/MS analysis; type: ADME, organism-based; parameters: dose 5 mg/kg, route oral; settings: in vivo
Summary of the method: (§1)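 Male Sprague-Dawley rats (n = 2 or 3) dosed orally at 5 mg/kg in saline or water (5 mL/kg). Blood taken from the subclavian vein at 0.5, 1, 2, 4, 6 and 8 h; plasma separated by centrifugation, stored at -20 °C, and drug levels measured by LC-MS/MS. Values are mean ± SD (n = 3) or the average of two experiments.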

[7] = Half life in Sprague-Dawley rat at 5 mg/kg, po by LC-MS/MS analysis; type: ADME, organism-based; settings: in vivo; summary of the method: as §1
[8] = Solubility of the compound at pH 6.8 buffer solution after 18 hrs by HPLC analysis; type: physicochemical
Rattus norvegicus [9] = experiment: Cardiotoxicity in Sprague-Dawley rat assessed as increase in heart beat rate at 3 mg/kg, iv after 30 mins (reference value: 1.8 +/- 0.9%); type: toxicity, organism-based; settings: in vivo, 0.5 h
CYP1A2 = target: T3, CYP1A2 (Homo sapiens, UniProt P05177); experiment: Inhibition of CYP1A2 (unknown origin) at 10 uM relative to control; type: ADME
T3 sequence (P05177 whole entry): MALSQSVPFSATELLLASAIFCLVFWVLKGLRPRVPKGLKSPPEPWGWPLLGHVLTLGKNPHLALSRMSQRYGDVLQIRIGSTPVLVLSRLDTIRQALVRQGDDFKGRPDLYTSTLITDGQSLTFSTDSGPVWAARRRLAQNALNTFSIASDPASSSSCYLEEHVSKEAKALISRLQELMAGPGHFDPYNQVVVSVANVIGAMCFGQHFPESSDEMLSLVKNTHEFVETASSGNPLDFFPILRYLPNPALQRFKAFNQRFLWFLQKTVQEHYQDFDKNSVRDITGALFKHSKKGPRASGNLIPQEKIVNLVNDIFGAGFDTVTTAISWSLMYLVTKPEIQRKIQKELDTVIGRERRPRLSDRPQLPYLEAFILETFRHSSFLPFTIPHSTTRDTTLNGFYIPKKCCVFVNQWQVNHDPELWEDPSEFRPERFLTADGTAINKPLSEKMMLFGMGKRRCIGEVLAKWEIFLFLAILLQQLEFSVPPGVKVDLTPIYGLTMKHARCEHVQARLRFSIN

[10] = target: T2, Beta-3 adrenergic receptor; experiment: Intrinsic activity at recombinant human beta3 adrenergic receptor expressed in CHO cells assessed as accumulation of cyclic AMP after 30 mins relative to isoproterenol; type: cell-based
Target sequence in this assay (P13945 whole entry, looked up): as the sequence (P13945 whole entry) above

[11] = target: T4, Alpha-1A adrenergic receptor (Homo sapiens, UniProt P35348); experiment: Agonist activity at recombinant human alpha1A adrenergic receptor expressed in HEK293 cells assessed as intercellular Ca mobilization by Fura-2AM dye-based fluorescence assay; type: cell-based
T4 sequence (P35348 whole entry): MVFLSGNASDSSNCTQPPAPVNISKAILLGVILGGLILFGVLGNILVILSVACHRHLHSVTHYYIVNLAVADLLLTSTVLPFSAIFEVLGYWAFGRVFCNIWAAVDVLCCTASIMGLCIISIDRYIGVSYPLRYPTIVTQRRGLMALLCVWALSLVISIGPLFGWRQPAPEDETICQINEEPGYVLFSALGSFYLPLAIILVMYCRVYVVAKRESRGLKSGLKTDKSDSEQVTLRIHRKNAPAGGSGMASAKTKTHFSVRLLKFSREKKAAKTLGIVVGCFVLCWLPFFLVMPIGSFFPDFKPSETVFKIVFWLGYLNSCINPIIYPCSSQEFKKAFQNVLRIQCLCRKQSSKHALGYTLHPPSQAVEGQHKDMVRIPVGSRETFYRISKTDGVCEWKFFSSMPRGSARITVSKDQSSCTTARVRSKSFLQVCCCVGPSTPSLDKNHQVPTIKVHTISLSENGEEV

Sequence of CYP2C9 (P11712 whole entry): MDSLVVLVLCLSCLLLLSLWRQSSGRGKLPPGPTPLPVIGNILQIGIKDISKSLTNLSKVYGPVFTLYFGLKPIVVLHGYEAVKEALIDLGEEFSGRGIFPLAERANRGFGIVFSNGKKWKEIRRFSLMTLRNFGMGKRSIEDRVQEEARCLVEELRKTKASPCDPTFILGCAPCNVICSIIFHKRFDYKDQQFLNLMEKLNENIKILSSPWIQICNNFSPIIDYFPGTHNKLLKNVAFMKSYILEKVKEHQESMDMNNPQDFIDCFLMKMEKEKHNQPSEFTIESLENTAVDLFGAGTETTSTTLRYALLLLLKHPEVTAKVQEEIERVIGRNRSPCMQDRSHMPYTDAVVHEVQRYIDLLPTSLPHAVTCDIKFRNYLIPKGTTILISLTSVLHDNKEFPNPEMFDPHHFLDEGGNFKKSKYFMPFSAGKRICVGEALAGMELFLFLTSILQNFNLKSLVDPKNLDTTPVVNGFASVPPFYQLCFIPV
Sequence of CYP2D6 (P10635 whole entry): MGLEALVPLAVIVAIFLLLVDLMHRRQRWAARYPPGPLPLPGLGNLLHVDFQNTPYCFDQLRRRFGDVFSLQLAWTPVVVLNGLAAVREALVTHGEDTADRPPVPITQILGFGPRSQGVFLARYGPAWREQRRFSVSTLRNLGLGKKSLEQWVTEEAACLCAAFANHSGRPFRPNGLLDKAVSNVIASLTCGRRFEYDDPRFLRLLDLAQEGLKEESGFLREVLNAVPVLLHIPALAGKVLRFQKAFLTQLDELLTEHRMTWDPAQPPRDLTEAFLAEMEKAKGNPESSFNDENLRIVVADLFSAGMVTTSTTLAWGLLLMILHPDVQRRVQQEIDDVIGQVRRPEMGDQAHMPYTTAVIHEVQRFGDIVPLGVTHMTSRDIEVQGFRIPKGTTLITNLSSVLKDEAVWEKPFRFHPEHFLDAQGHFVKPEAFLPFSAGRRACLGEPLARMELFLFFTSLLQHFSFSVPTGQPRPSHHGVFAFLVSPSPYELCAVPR
Sequence of Beta-2 adrenergic receptor (P07550 whole entry): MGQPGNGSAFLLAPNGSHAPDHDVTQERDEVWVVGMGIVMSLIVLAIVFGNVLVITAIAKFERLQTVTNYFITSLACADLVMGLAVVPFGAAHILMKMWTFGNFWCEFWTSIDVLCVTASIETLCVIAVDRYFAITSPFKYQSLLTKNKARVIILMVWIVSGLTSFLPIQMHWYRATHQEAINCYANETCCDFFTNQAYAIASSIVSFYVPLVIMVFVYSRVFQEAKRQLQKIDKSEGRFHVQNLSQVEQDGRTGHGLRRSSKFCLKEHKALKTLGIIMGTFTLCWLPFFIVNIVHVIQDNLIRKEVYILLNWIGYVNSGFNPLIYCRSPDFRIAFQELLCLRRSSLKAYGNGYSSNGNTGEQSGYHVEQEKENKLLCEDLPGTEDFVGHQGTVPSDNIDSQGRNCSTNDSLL
Sequence of Adrenoceptor beta 3 (Callithrix jacchus) (F6XZF4 as listed by the source): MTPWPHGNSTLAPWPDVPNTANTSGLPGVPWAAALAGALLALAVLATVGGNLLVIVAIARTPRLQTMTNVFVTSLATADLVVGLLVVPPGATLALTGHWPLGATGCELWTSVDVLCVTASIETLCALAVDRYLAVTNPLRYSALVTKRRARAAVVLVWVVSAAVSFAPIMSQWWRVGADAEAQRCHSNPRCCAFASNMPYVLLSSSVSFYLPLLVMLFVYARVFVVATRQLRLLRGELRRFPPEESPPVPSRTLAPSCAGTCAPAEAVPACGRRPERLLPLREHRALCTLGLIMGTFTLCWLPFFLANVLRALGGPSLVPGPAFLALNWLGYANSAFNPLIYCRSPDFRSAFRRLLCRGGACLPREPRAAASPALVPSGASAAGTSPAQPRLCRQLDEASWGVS
Sequence of CYP3A4 (P08684 whole entry): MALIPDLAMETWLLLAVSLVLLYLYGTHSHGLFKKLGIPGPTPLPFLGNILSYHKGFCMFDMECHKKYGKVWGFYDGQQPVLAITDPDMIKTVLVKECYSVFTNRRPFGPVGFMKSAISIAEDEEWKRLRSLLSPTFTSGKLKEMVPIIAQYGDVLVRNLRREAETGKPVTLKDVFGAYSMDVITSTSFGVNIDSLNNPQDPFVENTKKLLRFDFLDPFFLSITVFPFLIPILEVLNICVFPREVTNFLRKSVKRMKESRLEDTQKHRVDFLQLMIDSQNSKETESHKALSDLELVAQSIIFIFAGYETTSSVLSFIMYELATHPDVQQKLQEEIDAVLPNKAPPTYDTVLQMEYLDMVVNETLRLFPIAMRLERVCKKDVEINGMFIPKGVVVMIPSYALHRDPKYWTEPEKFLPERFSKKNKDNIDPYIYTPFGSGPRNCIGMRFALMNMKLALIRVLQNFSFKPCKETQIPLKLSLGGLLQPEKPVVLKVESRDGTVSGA

For `Cc1n[nH]c2cc(OCCNC[C@H](O)c3cccc(NS(=O)(=O)C4CCC4)c3)ccc12`, the solubility at 18 h [1] was 299 µM (≈ 133 µg/mL), the inhibition at 10 µM (CYP2C8) was less than 34% and the Activity [2] was “Dose-dependent effect”. For the same molecule, the inhibition at 10 µM (CYP2D6) was less than 34%, the Ratio EC50 (Homo sapiens) was greater than 556 and the Activity (Rattus norvegicus [3]) was 12.9%. For the same molecule, the EC50 [4] was 18 nM, the Emax at 0.5 h [5] was 4% and the inhibition at 10 µM (CYP2C9) was less than 34%. The inhibition at 10 µM (CYP3A4) was less than 34%, the Cmax [6] was 119 ng/mL and the half-life [7] was 3.01 h. The solubility at 18 h [8] was 278 µM (≈ 124 µg/mL), the Activity (Rattus norvegicus [9]) was 5.8% and the inhibition at 10 µM (CYP1A2) was less than 34%. The Intrinsic activity [10] was 105% and the EC50 [11] was greater than 10000 nM.
